This passage reports IC50, Activity and inhibition results from ChEMBL document CHEMBL4145630, “Development of Highly Potent and Selective Steroidal Inhibitors and Degraders of CDK8” (ACS Med Chem Lett, 2018).

Active and inactive are the calls of the source.

Assay [1] concerns the target T1, Cyclin-dependent kinase 8 (Homo sapiens, UniProt P49336). Description: Inhibition of CDK8 (unknown origin).
Assay [2] addresses T2, Protein cereblon/Cyclin-dependent kinase 8 (Homo sapiens) (UniProt P49336+Q96SW2). Description: Induction of CRBN-mediated CDK8 degradation in human Jurkat cells at 1 uM measured after 6 to 24 hrs by immunoblot analysis. Type of assay: cell-based. In short, it runs like this: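 Jurkat cells given 0.1 or 1 μM; lysates collected at 6 and 24 h and probed for CDK8 by immunoblot.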
(In general: Immunoblotting shows a protein as a band on a membrane.)

The target of assay [3] is T2, Protein cereblon/Cyclin-dependent kinase 8 (Homo sapiens). The assay is described as follows: Induction of CRBN-mediated CDK8 degradation in wild-type human MOLT4 cells at 5 uM measured after 24 hrs by immunoblot analysis. A digest of the protocol:
(§1)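 Wild-type Molt4 cells and Molt4 cells with CRISPR/Cas9 deletion of CRBN were treated with increasing concentrations for 24 h; CDK8 in lysates detected by immunoblot.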

Assay [4] concerns the target T1, Cyclin-dependent kinase 8. Description: Induction of CDK8 degradation in human MOLT4 cells harboring CRBN deletion mutant at 0.1 to 5 uM measured after 24 hrs by immunoblot analysis. Type of assay: cell-based. In short, it runs like this: as §1
For assay [5], the target named is T2, Protein cereblon/Cyclin-dependent kinase 8 (Homo sapiens). The assay is described as follows: Induction of CRBN-mediated CDK8 degradation in human Jurkat cells at 1 uM measured after 6 hrs in presence of proteasome inhibitor bortezomib by immunoblot analysis. Type of assay: cell-based. In short, it runs like this: (§2)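 Rescue design: Jurkat cells pretreated with bortezomib (10 μM), MLN4924, lenalidomide in excess, or an excess of a CDK8-binding analogue unable to bind CRBN, then exposed to the degrader; CDK8 levels assessed by immunoblot.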

For assay [6] the target is unchanged. Description: Induction of CRBN-mediated CDK8 degradation in human Jurkat cells at 1 uM measured after 6 hrs in presence of neddylation inhibitor MLN4924 by immunoblot analysis. Type of assay: cell-based. A digest of the protocol: as §2
Assay [7] shares this target. Description: Induction of CRBN-mediated CDK8 degradation in human Jurkat cells at 1 uM measured after 6 hrs in presence of N-((3S,17S)-17-(isoquinolin-7-yl)-10,13-dimethylhexadecahydro-1H-cyclopenta[a]phenanthren-3-yl)-Nmethyl-1-((2-(1-methyl-2,6-dioxopiperidin-3-yl)-1,3-dioxoisoindolin-4-yl)amino)-3,6,9,12-tetraoxapentadecan-15-amide by immunoblot analysis. Format: cell-based. A digest of the protocol: as §2

Assay [8] shares this target. Description: Induction of CRBN-mediated CDK8 degradation in human Jurkat cells at 1 uM measured after 6 hrs in presence of lenalidomide by immunoblot analysis. Type of assay: cell-based. In short, it runs like this: as §2
The next assay has as its system Jurkat. The assay is described as follows: Effect on CDK8 mRNA levels in human Jurkat cells at 1 uM after 24 hrs by qPCR analysis. Type of assay: functional, cell-based. A digest of the protocol:
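Jurkat cells exposed to 1 μM or vehicle for 24 h; Cdk8 mRNA quantified by qPCR with two separate Cdk8 primer sets, normalized to Actin.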

Assay [9] addresses T2, Protein cereblon/Cyclin-dependent kinase 8 (Homo sapiens). Description: Induction of CRBN-mediated CDK8 degradation in wild-type human Jurkat cells at 1 to 10 uM measured after 24 hrs by immunoblot analysis. Type of assay: cell-based. In short, it runs like this:
(§3)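 Jurkat cells incubated with increasing concentrations (up to 20 μM in the widest series) for 24 h; lysate CDK8 levels read by immunoblot.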

Assay [10] has the same target. Description: Induction of CRBN-mediated CDK8 degradation in wild-type human Jurkat cells at 20 uM measured after 24 hrs by immunoblot analysis. Type of assay: cell-based. In short, it runs like this: as §3
Assay [11] deals with Protein cereblon/Cyclin-dependent kinase 19 (Homo sapiens) (UniProt Q9BWU1+Q96SW2). Description: Induction of CRBN-mediated CDK19 degradation in wild-type human Jurkat cells up to 20 uM measured after 24 hrs by immunoblot analysis. Format: cell-based. In short, it runs like this:
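Jurkat cells treated for 24 h; CDK19 protein in cell lysates assessed by immunoblot.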

The target in assay [12] is T3, Cyclin-dependent kinase 19 (Homo sapiens, UniProt Q9BWU1). The assay is described as follows: Induction of CDK19 degradation in human Jurkat cells up to 20 uM measured after 24 hrs by immunoblot analysis.
T3 sequence (Q9BWU1 whole entry, the tested form may be a part): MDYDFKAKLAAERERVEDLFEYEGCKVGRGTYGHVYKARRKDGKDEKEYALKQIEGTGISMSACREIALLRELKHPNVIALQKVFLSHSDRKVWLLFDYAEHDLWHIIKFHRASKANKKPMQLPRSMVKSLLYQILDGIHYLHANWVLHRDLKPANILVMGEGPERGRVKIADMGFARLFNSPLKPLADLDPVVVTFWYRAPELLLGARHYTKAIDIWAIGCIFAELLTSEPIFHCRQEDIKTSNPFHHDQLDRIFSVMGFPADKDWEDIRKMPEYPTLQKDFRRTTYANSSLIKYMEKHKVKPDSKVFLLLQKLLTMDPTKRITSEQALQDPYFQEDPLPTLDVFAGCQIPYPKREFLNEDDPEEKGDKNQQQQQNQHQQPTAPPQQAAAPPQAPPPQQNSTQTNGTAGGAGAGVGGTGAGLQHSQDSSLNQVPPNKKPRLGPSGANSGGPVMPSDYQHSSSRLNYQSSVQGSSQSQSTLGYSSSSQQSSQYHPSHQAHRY
Assay [13] deals with T1, Cyclin-dependent kinase 8. The assay is described as follows: Inhibition of wild-type human partial length CDK8 (M1 to T360 residues) expressed in bacterial expression system at 10 uM by Kinomescan method relative to control. A digest of the protocol: (§4)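 Ambit KINOMEscan binding panel run at a single 10 μM concentration; results expressed relative to control, with a 90% inhibition cutoff applied.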

The target in assay [14] is T4, Serine/threonine-protein kinase Nek1 (Homo sapiens) (UniProt Q96PY6).
T4 sequence (whole entry): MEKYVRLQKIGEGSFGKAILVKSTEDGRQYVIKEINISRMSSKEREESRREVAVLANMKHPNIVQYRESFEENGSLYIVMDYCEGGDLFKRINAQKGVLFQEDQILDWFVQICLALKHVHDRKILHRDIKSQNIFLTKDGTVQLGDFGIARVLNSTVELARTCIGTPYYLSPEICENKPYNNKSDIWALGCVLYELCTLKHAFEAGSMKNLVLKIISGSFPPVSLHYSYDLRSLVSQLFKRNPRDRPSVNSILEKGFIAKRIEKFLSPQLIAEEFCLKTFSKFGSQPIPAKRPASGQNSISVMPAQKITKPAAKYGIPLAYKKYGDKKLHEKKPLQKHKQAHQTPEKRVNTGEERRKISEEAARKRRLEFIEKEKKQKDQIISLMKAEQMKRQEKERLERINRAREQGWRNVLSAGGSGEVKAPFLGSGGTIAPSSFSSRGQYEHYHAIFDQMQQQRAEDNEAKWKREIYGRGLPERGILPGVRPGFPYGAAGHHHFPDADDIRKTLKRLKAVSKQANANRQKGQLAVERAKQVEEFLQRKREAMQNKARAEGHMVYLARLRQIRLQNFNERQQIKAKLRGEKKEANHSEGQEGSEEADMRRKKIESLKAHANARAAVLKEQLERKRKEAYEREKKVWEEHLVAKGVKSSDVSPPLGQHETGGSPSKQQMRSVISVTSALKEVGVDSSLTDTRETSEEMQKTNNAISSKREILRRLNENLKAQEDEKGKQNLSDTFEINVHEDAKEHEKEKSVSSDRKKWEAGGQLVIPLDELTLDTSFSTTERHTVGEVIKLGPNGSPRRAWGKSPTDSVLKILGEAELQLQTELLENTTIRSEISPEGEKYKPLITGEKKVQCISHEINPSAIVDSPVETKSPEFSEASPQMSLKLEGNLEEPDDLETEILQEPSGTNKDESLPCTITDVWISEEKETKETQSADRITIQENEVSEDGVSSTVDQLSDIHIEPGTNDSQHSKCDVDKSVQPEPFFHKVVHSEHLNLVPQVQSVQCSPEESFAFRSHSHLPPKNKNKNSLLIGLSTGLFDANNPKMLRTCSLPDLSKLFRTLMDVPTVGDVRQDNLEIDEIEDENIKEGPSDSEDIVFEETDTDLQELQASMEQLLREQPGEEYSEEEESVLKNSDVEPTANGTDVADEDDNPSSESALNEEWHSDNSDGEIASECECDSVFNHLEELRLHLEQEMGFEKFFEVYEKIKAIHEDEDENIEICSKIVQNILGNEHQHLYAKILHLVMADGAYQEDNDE
The assay is described as follows: Inhibition of wild-type human partial length NEK1 (M1 to K278 residues) expressed in bacterial expression system at 10 uM by Kinomescan method relative to control. In short, it runs like this: as §4

The target in assay [15] is 1-phosphatidylinositol 3-phosphate 5-kinase (Homo sapiens) (UniProt Q9Y2I7). Description: Inhibition of wild-type human partial length PIKFYVE (F1512 to C2098 residues) expressed in mammalian expression system at 10 uM by Kinomescan method relative to control. A digest of the protocol:
as §4

Assay [16] addresses T3, Cyclin-dependent kinase 19. Description: Inhibition of human CDK19 (M1 to N360 residues) expressed in bacterial expression system by KINOMEscan assay.
For assay [17], the target named is T5, Serine/threonine-protein kinase Nek1 (Homo sapiens, UniProt Q96PY6).
T5 sequence (Q96PY6 whole entry): T4 sequence (whole entry)
The assay is described as follows: Inhibition of wild-type human partial length NEK1 (M1 to K278 residues) expressed in bacterial expression system by Kinomescan method.

The target of assay [18] is T1, Cyclin-dependent kinase 8. The assay is described as follows: Inhibition of CDK8 in human HepG2 cells assessed as reduction in IFNgamma-induced STAT1 phosphorylation at S727 measured after 18 hrs by Western blot analysis. Format: cell-based.
In assay [19] the target is T3, Cyclin-dependent kinase 19. The assay is described as follows: Inhibition of human CDK19 (M1 to N360 residues) expressed in bacterial expression system at 10 uM by KINOMEscan assay relative to control.
Assay [20] has as its target T2, Protein cereblon/Cyclin-dependent kinase 8 (Homo sapiens). Description: Induction of CRBN-mediated CDK8 degradation in human Jurkat cells at 0.1 to 1 uM measured after 6 to 24 hrs by immunoblot analysis. Format: cell-based. In short, it runs like this: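 Jurkat cells were treated with compound at 0.1 or 1 μM. Lysates were collected at 6 and 24 h, and CDK8 protein levels were assessed by immunoblot.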

T1 sequence (P49336 whole entry): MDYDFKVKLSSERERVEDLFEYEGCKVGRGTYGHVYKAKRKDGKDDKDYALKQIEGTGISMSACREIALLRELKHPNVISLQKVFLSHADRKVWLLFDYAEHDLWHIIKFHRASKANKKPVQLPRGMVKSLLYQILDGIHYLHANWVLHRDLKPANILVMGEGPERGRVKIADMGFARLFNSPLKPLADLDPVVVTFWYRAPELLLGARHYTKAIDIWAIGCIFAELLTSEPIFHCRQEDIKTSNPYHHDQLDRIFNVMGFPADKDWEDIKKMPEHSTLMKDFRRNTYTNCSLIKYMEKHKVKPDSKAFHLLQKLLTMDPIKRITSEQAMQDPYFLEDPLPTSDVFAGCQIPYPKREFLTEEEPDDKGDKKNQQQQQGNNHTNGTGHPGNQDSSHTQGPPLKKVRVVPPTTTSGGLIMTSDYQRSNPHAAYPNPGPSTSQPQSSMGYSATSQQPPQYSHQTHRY
T2 sequence (P49336 whole entry, looked up): as the sequence (P49336 whole entry) above
T2 sequence (Q96SW2 whole entry, looked up): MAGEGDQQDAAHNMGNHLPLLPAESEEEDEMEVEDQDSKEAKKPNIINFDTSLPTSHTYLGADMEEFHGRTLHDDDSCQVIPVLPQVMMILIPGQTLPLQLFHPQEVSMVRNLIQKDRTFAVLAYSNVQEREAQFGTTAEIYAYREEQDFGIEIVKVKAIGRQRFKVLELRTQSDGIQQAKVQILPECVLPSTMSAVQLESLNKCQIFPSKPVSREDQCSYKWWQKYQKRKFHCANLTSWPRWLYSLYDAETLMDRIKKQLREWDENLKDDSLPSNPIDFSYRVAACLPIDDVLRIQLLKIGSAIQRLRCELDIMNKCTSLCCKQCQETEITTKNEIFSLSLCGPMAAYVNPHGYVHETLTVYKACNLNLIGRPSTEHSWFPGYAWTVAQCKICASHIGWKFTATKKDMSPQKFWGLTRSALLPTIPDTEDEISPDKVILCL
Chain of 1-phosphatidylinositol 3-phosphate 5-kinase (Homo sapiens) (Q9Y2I7 whole entry, the tested form may be a part): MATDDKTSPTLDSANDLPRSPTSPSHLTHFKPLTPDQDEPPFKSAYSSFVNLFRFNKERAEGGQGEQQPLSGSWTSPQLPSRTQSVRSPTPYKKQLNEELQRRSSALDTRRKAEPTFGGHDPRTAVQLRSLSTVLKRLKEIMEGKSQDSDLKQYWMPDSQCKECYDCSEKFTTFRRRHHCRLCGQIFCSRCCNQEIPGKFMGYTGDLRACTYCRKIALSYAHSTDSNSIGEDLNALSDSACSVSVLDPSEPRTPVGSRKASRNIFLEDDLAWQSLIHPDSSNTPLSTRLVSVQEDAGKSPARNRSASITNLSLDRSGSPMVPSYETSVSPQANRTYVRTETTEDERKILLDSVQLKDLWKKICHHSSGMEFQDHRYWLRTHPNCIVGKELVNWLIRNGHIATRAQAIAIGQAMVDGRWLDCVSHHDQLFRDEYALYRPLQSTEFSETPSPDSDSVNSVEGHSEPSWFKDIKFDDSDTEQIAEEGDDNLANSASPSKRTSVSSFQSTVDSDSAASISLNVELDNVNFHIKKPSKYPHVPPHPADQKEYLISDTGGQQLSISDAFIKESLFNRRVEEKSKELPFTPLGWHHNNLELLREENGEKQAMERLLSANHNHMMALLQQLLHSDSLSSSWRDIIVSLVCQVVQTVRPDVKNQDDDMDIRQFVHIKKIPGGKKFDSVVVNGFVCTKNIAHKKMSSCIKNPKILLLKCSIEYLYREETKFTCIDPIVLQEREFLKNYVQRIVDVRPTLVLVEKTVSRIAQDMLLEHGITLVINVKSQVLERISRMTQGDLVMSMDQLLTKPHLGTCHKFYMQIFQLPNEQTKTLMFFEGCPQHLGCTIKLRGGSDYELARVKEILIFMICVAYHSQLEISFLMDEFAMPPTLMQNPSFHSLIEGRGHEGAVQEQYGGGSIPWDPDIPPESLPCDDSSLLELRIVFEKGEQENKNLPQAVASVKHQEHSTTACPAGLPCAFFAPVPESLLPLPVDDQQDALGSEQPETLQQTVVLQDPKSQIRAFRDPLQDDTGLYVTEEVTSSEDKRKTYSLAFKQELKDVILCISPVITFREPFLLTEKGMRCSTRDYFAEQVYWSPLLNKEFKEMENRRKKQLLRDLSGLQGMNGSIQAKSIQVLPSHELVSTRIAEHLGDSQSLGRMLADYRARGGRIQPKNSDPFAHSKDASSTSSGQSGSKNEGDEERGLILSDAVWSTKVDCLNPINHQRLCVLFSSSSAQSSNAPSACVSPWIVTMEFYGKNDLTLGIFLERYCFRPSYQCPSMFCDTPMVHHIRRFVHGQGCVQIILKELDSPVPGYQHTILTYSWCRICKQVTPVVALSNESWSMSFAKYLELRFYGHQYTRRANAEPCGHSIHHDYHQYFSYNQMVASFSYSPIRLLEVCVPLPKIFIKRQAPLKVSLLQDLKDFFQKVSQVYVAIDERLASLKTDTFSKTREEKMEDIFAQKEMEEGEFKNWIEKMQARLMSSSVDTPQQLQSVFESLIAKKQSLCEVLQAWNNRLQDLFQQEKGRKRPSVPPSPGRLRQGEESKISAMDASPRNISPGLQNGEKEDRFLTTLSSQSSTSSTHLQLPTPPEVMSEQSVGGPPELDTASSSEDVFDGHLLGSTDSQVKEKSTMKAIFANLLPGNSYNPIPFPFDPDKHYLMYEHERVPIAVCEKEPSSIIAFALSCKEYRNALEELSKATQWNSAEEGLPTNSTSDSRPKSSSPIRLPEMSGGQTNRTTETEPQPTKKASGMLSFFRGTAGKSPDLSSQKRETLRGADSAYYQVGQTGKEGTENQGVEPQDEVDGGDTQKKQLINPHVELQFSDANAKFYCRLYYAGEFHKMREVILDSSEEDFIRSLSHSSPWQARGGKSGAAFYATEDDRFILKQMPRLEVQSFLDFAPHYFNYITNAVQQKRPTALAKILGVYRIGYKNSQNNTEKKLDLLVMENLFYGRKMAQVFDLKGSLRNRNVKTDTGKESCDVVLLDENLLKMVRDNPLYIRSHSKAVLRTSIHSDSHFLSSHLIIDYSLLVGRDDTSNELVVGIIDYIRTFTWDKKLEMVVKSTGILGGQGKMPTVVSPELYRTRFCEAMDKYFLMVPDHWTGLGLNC
Chain of Protein cereblon/Cyclin-dependent kinase 19 (Homo sapiens) (Q96SW2 whole entry, looked up): as the sequence (Q96SW2 whole entry, looked up) above
Chain of Protein cereblon/Cyclin-dependent kinase 19 (Homo sapiens) (Q9BWU1 whole entry, looked up): as the sequence (Q9BWU1 whole entry, the tested form may be a part) above

The IC50 is the concentration that gives 50% inhibition. Lower therefore signals greater potency. `CN(C(=O)CCOCCOCCOCCOCCNc1cccc2c1C(=O)N(C1CCC(=O)NC1=O)C2=O)[C@H]1CC[C@@]2(C)[C@@H](CC[C@@H]3[C@@H]2CC[C@]2(C)[C@@H](c4ccc5ccncc5c4)CC[C@@H]32)C1` (some centres not stated): the IC50 in [1] amounted to 159 nM. Further, the outcome in [2], in [3] and in [9] was Active. In addition, the result (in assay [4]; in assay [5]; in assay [6]; in assay [7]; in [8]; in the assay on Jurkat) was inactive. In addition, the result in assay [10], in assay [11] and in assay [12] was inactive.

Usually inhibition stands for the percentage by which the read-out fell short of the control. As to `CN(C)[C@H]1CC[C@@]2(C)C(=CC[C@H]3[C@@H]4CC[C@H](c5ccc6ccncc6c5)[C@@]4(C)CC[C@@H]32)C1`, the inhibition in assay [13] was over 90%; in [14], over 90%; in [15], over 90%; in [18] it was “Dose-dependent effect”; in [19], over 90%. The IC50 was 16 nM in assay [1], 8 nM in assay [16] and over 10 µM in assay [17].

With `CN(CCCCCOCCOCCNc1cccc2c1C(=O)N(C1CCC(=O)NC1=O)C2=O)[C@H]1CC[C@@]2(C)[C@@H](CC[C@@H]3[C@@H]2CC[C@]2(C)[C@@H](c4ccc5ccncc5c4)CC[C@@H]32)C1` (some centres not stated), the result in assay [20] was inactive.
